Measured values reported in ChEMBL document CHEMBL1131478 (J Med Chem, 1998).

Assays:
[1] = target: Matrix metalloproteinase-9 (Homo sapiens, UniProt P14780); experiment: Inhibitory activity against human gelatinase B (Matrix metalloprotease-9)
[2] = target: 72 kDa type IV collagenase (Homo sapiens, UniProt P08253); experiment: Inhibitory activity against human gelatinase A (matrix metalloprotease-2 MMP2)
[3] = Maximum plasma concentration (Cmax) after p.o. administration of 200 mg/kg in mice; format: ADME, organism-based; parameters: dose 200 mg/kg, route oral; conditions: mouse, po
In short: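 Single 200 mg/kg oral dose in mice, given in 0.5% methyl cellulose. Blood drawn at various time points. Plasma drug extracted with CH3CN and quantified by reverse-phase C18 HPLC using a CH3CN gradient with 0.1% TFA. Peak plasma level taken as Cmax.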

72 kDa type IV collagenase, sequence (P08253 whole entry): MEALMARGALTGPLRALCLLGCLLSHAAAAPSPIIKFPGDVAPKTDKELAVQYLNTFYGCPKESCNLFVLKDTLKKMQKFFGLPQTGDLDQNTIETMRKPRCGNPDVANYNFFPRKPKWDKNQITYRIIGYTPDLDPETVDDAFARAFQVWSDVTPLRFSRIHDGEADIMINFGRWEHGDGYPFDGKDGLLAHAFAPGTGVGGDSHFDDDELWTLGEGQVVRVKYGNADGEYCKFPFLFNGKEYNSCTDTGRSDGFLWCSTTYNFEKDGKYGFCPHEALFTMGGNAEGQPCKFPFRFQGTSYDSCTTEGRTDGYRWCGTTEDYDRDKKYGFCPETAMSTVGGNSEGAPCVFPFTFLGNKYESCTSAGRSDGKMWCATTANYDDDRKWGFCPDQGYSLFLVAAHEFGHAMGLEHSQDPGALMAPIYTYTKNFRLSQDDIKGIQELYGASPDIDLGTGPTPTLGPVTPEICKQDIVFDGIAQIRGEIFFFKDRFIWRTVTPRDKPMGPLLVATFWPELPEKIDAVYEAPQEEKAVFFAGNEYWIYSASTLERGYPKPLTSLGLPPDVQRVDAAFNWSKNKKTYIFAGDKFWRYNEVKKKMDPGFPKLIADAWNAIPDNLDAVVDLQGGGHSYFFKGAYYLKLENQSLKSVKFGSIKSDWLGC
Matrix metalloproteinase-9, sequence (P14780 whole entry): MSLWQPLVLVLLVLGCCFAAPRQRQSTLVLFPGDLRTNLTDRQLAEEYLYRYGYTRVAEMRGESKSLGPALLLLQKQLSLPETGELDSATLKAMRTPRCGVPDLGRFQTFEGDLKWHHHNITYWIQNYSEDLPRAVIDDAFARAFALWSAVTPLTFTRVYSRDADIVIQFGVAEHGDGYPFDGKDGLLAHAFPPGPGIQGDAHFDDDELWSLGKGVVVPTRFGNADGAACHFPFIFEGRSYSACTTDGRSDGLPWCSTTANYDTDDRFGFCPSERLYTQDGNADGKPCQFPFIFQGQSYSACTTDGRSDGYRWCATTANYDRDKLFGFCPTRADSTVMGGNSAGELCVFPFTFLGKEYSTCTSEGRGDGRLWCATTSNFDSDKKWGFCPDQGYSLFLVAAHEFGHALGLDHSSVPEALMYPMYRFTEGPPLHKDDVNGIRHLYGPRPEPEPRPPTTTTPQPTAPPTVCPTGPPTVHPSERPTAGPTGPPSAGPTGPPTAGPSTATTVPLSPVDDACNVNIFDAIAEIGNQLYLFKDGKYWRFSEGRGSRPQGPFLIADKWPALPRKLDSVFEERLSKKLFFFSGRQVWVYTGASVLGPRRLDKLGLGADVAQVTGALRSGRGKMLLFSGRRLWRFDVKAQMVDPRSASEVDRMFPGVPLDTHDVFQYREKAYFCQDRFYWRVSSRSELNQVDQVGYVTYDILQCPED

Structure (SMILES) | IC50 [1] [µM] | IC50 [2] [µM] | Cmax [3] [µM]
COc1cccc(-c2ccc(S(=O)(=O)N[C@H](Cc3c[nH]c4ccccc34)C(=O)O)cc2)c1 | 1.1 | 1 | –
O=C(O)c1ccc(C#Cc2ccc(S(=O)(=O)N[C@H](Cc3c[nH]c4ccccc34)C(=O)O)cc2)cc1 | 8.8 | > 1 | –
O=C(Nc1ccccc1)c1ccc(S(=O)(=O)N[C@H](Cc2c[nH]c3ccccc23)C(=O)O)cc1 | > 10 | > 1 | –
O=C(N[C@H](Cc1ccccc1)C(=O)O)c1ccc(-c2ccccc2)cc1 | > 50 | > 1 | –
O=C(O)[C@@H](Cc1c[nH]c2ccccc12)NS(=O)(=O)c1ccc(C#Cc2ccccc2[N+](=O)[O-])s1 | 1.5 | > 1 | –
O=C(O)[C@@H](Cc1c[nH]c2ccccc12)NS(=O)(=O)c1ccccc1 | 3.4 | > 1 | –
O=C(NO)[C@@H](Cc1ccccc1)NS(=O)(=O)c1ccccc1 | 0.73 | – | –
O=C(Nc1ccccc1)Nc1ccc(S(=O)(=O)N[C@H](Cc2c[nH]c3ccccc23)C(=O)O)cc1 | > 10 | > 1 | –
O=C(NO)[C@H](Cc1ccccc1)NS(=O)(=O)c1ccccc1 | > 1000 | – | –
CC(C)[C@@H](NS(=O)(=O)c1ccc(Oc2ccccc2)cc1)C(=O)O | 1.1 | > 1 | 334
O=C(c1ccccc1)c1ccc(S(=O)(=O)N[C@H](Cc2c[nH]c3ccccc23)C(=O)O)cc1 | > 10 | > 1 | –
COc1ccc(C#Cc2ccc(S(=O)(=O)N[C@H](Cc3ccccc3)C(=O)O)cc2)cc1 | 7.8 | 1 | –
O=C(O)[C@@H](Cc1c[nH]c2ccccc12)NS(=O)(=O)c1ccc(C#Cc2ccc([N+](=O)[O-])cc2)s1 | 0.023 | – | –
O=C(O)[C@@H](Cc1c[nH]c2ccccc12)NS(=O)(=O)c1ccc2oc3ccccc3c2c1 | > 10 | > 1 | –
O=C(O)[C@@H](Cc1c[nH]c2ccccc12)NS(=O)(=O)c1ccc(Cc2ccccc2)cc1 | > 10 | > 1 | –
O=C(Nc1ccc(S(=O)(=O)N[C@H](Cc2ccccc2)C(=O)O)cc1)c1ccccc1 | – | < 1 | –
O=C(O)[C@@H](Cc1c[nH]c2ccccc12)NS(=O)(=O)c1ccc2ccccc2c1 | > 10 | > 1 | –
O=C(NO)C(Cc1ccccc1)NS(=O)(=O)c1ccccc1 (configuration not stated) | 1 | – | –
Cc1ccc(C#Cc2ccc(S(=O)(=O)N[C@@H](C(=O)O)C(C)C)cc2)cc1 | 1.2 | > 1 | –
O=C(N[C@H](Cc1ccccc1)C(=O)NO)c1ccc(-c2ccccc2)cc1 | > 50 | > 1 | –
O=C(O)[C@H](Cc1ccccc1)NS(=O)(=O)c1ccc(-c2ccccc2)cc1 | 0.8 | – | –
O=C(O)[C@@H](Cc1ccccc1)NS(=O)(=O)c1ccc(-c2nnn(-c3ccc(C4CCCCC4)cc3)n2)cc1 | – | 0.28 | –

Results, then the molecule that gave them:

IC50 [1] [µM] | IC50 [2] [µM] | Cmax [3] [µM] | Structure (SMILES)
– | 0.013 | 2.1 | COc1ccc(-n2nnc(-c3ccc(S(=O)(=O)N[C@H](Cc4c[nH]c5ccccc45)C(=O)O)cc3)n2)cc1
– | 0.017 | 2.5 | O=C(NO)[C@@H](Cc1ccccc1)NS(=O)(=O)c1ccc(-c2ccccc2)cc1
0.00054 | 0.002 | 5.8 | CC(C)[C@@H](NS(=O)(=O)c1ccc(Oc2ccccc2)cc1)C(=O)NO
2.1 | 0.05 | – | CC(C)[C@@H](NS(=O)(=O)c1ccc(NC(=O)c2ccccc2)cc1)C(=O)O
0.014 | 0.053 | 284 | Cc1ccc(C#Cc2ccc(S(=O)(=O)N[C@@H](C(=O)O)C(C)C)s2)cc1
0.58 | 0.11 | 12.1 | O=C(O)[C@@H](Cc1ccccc1)NS(=O)(=O)c1ccc(-c2nnn(-c3ccccc3)n2)cc1
0.081 | 0.0065 | 3.5 | COc1ccc(-c2ccc(S(=O)(=O)N[C@H](Cc3c[nH]c4ccccc34)C(=O)O)cc2)cc1
– | < 0.2 | 1.2 | Cc1ccc(-n2nnc(-c3ccc(S(=O)(=O)N[C@H](Cc4ccccc4)C(=O)O)cc3)n2)cc1
0.072 | 0.066 | 97.5 | COc1ccc(-c2ccc(S(=O)(=O)N[C@@H](C(=O)O)C(C)C)s2)cc1
– | < 0.04 | – | O=C(Nc1ccc(S(=O)(=O)N[C@H](Cc2c[nH]c3ccccc23)C(=O)O)cc1)c1ccccc1
0.25 | 0.05 | – | O=C(O)[C@@H](Cc1c[nH]c2ccccc12)NS(=O)(=O)c1ccc(Oc2ccccc2)cc1
– | 0.0067 | 8.3 | CSc1ccc(C(=O)Nc2ccc(S(=O)(=O)N[C@@H](C(=O)O)C(C)C)cc2)cc1
0.016 | 0.034 | 10.8 | Cc1ccc(C#Cc2ccc(S(=O)(=O)N[C@H](Cc3c[nH]c4ccccc34)C(=O)O)cc2)cc1
0.35 | 0.05 | – | O=C(O)[C@@H](Cc1c[nH]c2ccccc12)NS(=O)(=O)c1ccc(/N=N/c2ccccc2)cc1
0.18 | 0.053 | 34.3 | O=C(O)[C@@H](Cc1c[nH]c2ccccc12)NS(=O)(=O)c1ccc(-c2ccccc2)cc1
– | 0.31 | 291 | O=C(O)[C@@H](Cc1ccccc1)NS(=O)(=O)c1ccc(-c2ccccc2)cc1
0.005 | 0.0013 | – | O=C(NO)[C@@H](Cc1c[nH]c2ccccc12)NS(=O)(=O)c1ccc(-c2ccccc2)cc1
– | 0.13 | – | CC(C)[C@@H](NS(=O)(=O)c1ccc(-c2nnn(-c3ccccc3)n2)cc1)C(=O)O
– | 0.0083 | 2.5 | O=C(O)[C@@H](Cc1c[nH]c2ccccc12)NS(=O)(=O)c1ccc(-c2nnn(-c3ccc(Br)cc3)n2)cc1
0.24 | 0.05 | – | O=C(O)[C@@H](Cc1c[nH]c2ccccc12)NS(=O)(=O)c1ccc(C#Cc2ccccc2)cc1
0.27 | < 0.04 | – | CC(C)[C@@H](NS(=O)(=O)c1ccc(NC(=O)c2ccc([N+](=O)[O-])cc2)cc1)C(=O)O
0.04 | < 0.1 | 89.9 | COc1ccc(-c2ccc(S(=O)(=O)N[C@@H](C(=O)O)C(C)C)cc2)cc1
0.024 | 0.01 | 119 | COc1ccc(C#Cc2ccc(S(=O)(=O)N[C@H](Cc3ccccc3)C(=O)O)s2)cc1
– | < 0.04 | – | Cc1ccc(C(=O)Nc2ccc(S(=O)(=O)N[C@H](Cc3ccccc3)C(=O)O)cc2)cc1
